PMI act satM6P: increases human PMI activity with near-saturating mannose 6-phosphate | coupled PMI enzyme assay, resazurin fluorescence, 20 min; stronger effect = higher value; 1 = untreated enzyme, 0 = substrate-free blank | hit rate 0.34% among 190,000 | AID 1216 | P34949 | activation factor at 20 µM;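 active = activation factor of 2 or more at 20 µM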
Target sequence (P34949 whole entry, looked up): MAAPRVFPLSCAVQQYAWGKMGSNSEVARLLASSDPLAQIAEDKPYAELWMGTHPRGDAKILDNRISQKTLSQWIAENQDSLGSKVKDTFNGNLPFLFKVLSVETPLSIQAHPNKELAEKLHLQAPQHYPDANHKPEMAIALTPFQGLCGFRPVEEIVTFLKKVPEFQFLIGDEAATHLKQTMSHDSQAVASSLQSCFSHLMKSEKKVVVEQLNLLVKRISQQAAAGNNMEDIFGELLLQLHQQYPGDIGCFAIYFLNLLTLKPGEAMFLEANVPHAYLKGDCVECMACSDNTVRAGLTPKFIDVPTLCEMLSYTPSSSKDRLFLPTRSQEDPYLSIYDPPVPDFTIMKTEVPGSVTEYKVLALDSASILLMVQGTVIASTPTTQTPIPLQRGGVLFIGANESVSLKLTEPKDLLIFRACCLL
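Technique: Diaphorase-driven resazurin-to-resorufin fluorescence, excitation 544, emission 590 nm | Assay system: Human PMI in coupled enzyme assay | Times: Enzyme reaction with compound 20 min at room temperature | Medium: HEPES-buffered pH 7.4 with magnesium and detergent | Reagent: Mannose-6-phosphate 1.0 mM (near-saturating) plus 0.22 mM NADP+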
HCT116 PTEN-null: suppresses growth of cells with PTEN deletion | HCT116 PTEN-null viability, CellTiter-Glo, 60 h; stronger effect = lower value | viability, % at 10 µM | hit rate 1.2% among 140,000 | AID 827;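 active = viability at or below a set limit, 4 SD under the median of all tested compounds, cut at about 3.7% in these data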;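 note: PTEN knockout HCT116 line with beta catenin targeted HCT116 as companion control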
PMI activator: phosphomannose isomerase (human) activation | hit rate 0.005% among 190,000 | activation factor at 20 µM | purified human PMI, coupled resazurin fluorescence, 20 min; stronger effect = higher value; 1 = vehicle control, 0 substrate-free wells | AID 1214;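 active = activation factor of 2 or more at 20 µM, relative to plate controls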
HCT116 bCat-KO: beta-catenin-lacking colon tumor cell growth suppression | viability, % at 10 µM | HCT116 beta-catenin knockout viability, CellTiter-Glo, 60 h; stronger effect = lower value | hit rate 1.5% among 140,000 | AID 818;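 active = viability at or under a set limit, the compound median less 4 SD, cut at about 6% in these data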
L major viab: Leishmania major promastigote growth inhibition; inhibition, % at 10 µM; AID 1063; hit rate 9% among 200,000; Leishmania major promastigotes, resazurin fluorescence viability; in the data active = inhibition above about 50%;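 note: promastigotes grown with compound for 44 hours at 28 °C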
Hits are given with their value; n = inactive; x = no result shown. The list is not random: actives were taken first. Their share in the collection is about 9.6%.

SMILES	PMI act satM6P	HCT116 PTEN-null	PMI activator	HCT116 bCat-KO	L major viab
CCCC(CCC)C(=O)Oc1cc(C)[nH]c(=O)c1[N+](=O)[O-]	n	x	n	x	n
Cc1[nH]c2ccccc2c1C(=O)C(=O)NCCOc1ccccc1	n	x	n	x	n
CCc1c(C)[nH]c2nc3ccccc3n2c1=O	n	n	n	n	94
O=S(=O)(c1ccc(NC(=S)NN=C2CCCCC2)cc1)N1CCOCC1	n	x	n	x	n
CCOC(=O)N1CCC(=NNS(=O)(=O)c2cccc([N+](=O)[O-])c2)CC1	2.1	n	n	n	n
CCN(CC)S(=O)(=O)c1cccc(NC(=O)C(=O)c2c(-c3ccccc3)cc3ccccn23)c1	n	n	n	n	98
Cc1c(Cl)cccc1NC(=O)CCCn1nc([N+](=O)[O-])cc1C	n	x	n	x	n
Cc1cc(=O)oc(C)c1C(=O)OCC(=O)c1ccc(Cl)cc1	n	n	n	n	n
Clc1ncnc2c1oc1ccccc12	n	n	n	4.1	n
CCN1N=C(c2cc(Cl)sc2Cl)CSC1=O	n	n	n	n	n
Clc1ccc(CN2CCCCCCC2)cc1	n	n	n	n	n
CCOC(=O)Cc1csc(/N=C/c2c(O)n(-c3ccc(C)c(C)c3)c(=O)c3ccccc23)n1	n	n	n	n	n
CC(C)(C)c1ccc(S(=O)(=O)N2CCC(c3nc4ccc(Cl)cc4[nH]3)CC2)cc1	n	n	n	n	n
CN1CCN(c2ccc([N+](=O)[O-])cc2/C=N/NC(=O)c2cccc([N+](=O)[O-])c2)CC1	n	n	n	5.3	n
C=C(C)CSc1nc(N)c2c(C)c(C)sc2n1	n	n	n	n	n
Cc1cc(C)cc(OCCCCCNCCO)c1	n	n	n	n	52
C=CCc1c(C)nc(C)nc1N/N=C/c1ccc([N+](=O)[O-])cc1	n	n	n	n	n
COc1ccc(C(=O)C2CCCN(Cc3cccn3-c3ccccn3)C2)c(OC)c1 (stereo not given)	n	x	n	x	92
O=C(OCCCN=C1NS(=O)(=O)c2ccccc21)c1ccccc1F	n	n	n	n	n
Cc1cccc(-c2nc3sc(C)cc3c(=O)o2)c1	n	x	n	x	n
CCCCCCc1cc2cc(-c3nnc(-c4ccccc4O)o3)c(=O)oc2cc1O	n	0.7	n	0.7	n
CC(C)CC(=O)NC(NC(=S)Nc1ccccc1)C(Cl)(Cl)Cl (stereo not given)	n	x	n	x	n
O=C(Nc1nc(-c2cc3ccccc3o2)cs1)c1ccc(S(=O)(=O)N2CCCC2)cc1	n	n	n	n	n
CSc1cccc(NC(=S)N(Cc2ccccc2)Cc2cccnc2)c1	n	x	n	x	96
COC(=O)c1cccc(NC(=O)CCNC(=O)c2ccc([N+](=O)[O-])cc2)c1	n	n	n	n	n
SMILES	PMI act satM6P	HCT116 PTEN-null	PMI activator	HCT116 bCat-KO	L major viab
O=C(Oc1cccc2cccnc12)c1ccco1	n	1.8	n	3.0	99
Cc1ccc2nc(NC3=NC(CC(=O)O)C(=O)N3)nc(C)c2c1 (stereo not given)	n	x	n	x	n
CC(=O)N1CCc2c(sc3c2c(=O)n(-c2ccccc2)c(=O)n3Cc2ccccc2Cl)C1	n	n	n	n	98
COc1ccc(C(=O)COC(=O)Cn2nnc3ccccc32)cc1Br	n	n	n	n	n
COc1cc(OC)c(N(C)S(=O)(=O)c2cccc(C(=O)OCC(=O)c3c[nH]c4ccccc34)c2)cc1Cl	n	n	n	n	97
S=C(Nc1ccc(Cl)cc1Cl)NC1CCN(Cc2ccccc2)CC1	n	n	n	n	92
O=C(O)CC(NC(=O)COc1ccccc1)c1cccc([N+](=O)[O-])c1 (stereo not given)	n	x	n	x	n
CC1=CC(=NOC(=O)/C=C/c2ccccc2)C=C(C)C1=O	n	n	n	n	101
CCOc1ccc(NC(=S)N(CCOC)C(C)c2cccnc2)cc1 (stereo not given)	n	x	n	x	72.9
COc1ccc(CN(C)Cc2nc3scc(-c4ccccc4)c3c(=O)[nH]2)cc1OC	n	n	n	n	63
CC(=O)Nc1ccc(NC(=O)c2ccccc2Sc2ccc([N+](=O)[O-])cc2Cl)cc1	n	n	n	n	94.2
Fc1ccc(CN2CCCN(Cc3nc(-c4ccc5c(c4)OCO5)no3)CC2)cc1	n	x	n	x	95
CN1CCN(C(=O)C2=C[C@@H](C3CCCCC3)C[C@@H](OCCCCO)O2)CC1	n	x	n	x	n
Cc1ccc(NC(=O)CN(c2ccc(Cl)cc2)S(=O)(=O)c2cc([N+](=O)[O-])ccc2Cl)cc1	n	n	n	n	59
CC(C(=O)Nc1cccc([N+](=O)[O-])c1)n1nnc2ccccc21 (stereo not given)	n	n	n	n	n
COc1ccc(-c2c[n+]3c4n2CCCCC4=C(c2ccc(Br)cc2)C3)cc1	n	n	n	n	100
C=CCn1c(O)c(N=NC(=O)OCC)c2ccccc21	n	n	n	n	n
Cc1ccc(-c2ccc(C3C(C#N)=C(N)Oc4n[nH]c(C)c43)o2)cc1 (stereo not given)	n	n	n	n	100.5
CCc1c(O)cc2n(c1=O)-c1ccc(Cl)cc1C2(C)C	n	n	n	n	71
Cc1ccc(CNC(=O)Cn2cccc2C(=O)c2ccccc2C)cc1	n	x	n	x	n
CCn1cc(/C=N\NC(=O)c2ccccc2Cl)cn1	n	n	n	n	n
CC(C)(C)c1nc(SCC(=O)Nc2nc3c(s2)CCCC3)c2ccccc2n1	n	n	n	n	79.8
CCOc1ccc(C(=O)Nc2cc(-c3nc4ccccc4[nH]3)ccc2Cl)cc1[N+](=O)[O-]	n	1.2	n	1.2	95.6
O=C(CSCc1cnn(-c2ccccc2)c1-n1cccc1)N1CCN(Cc2ccccc2)CC1	n	n	n	n	97
CCC(=O)Nc1ccc(Cl)c(NC(=S)NC(C)=O)c1	n	x	n	x	n
SMILES	PMI act satM6P	HCT116 PTEN-null	PMI activator	HCT116 bCat-KO	L major viab
O=S(=O)(c1ccc(F)c(F)c1)N1CCN(Cc2ccc3c(c2)OCO3)CC1	n	n	n	n	78
COc1ccc(C(=O)/C=C/C(=O)N(Cc2ccccc2)C(C(=O)NC2CCCCC2)c2ccncc2)c(O)c1 (stereo not given)	n	n	n	n	93
Cc1cc(=O)[nH]c(SCc2nc3ccc([N+](=O)[O-])cc3[nH]2)n1	n	n	n	n	55
Cc1ccccc1N=C/C=C1\N(C)c2ccccc2C1(C)C	n	n	n	n	97
Cc1cc(C)n2nc(CC#N)c(C#N)c2n1	n	x	n	x	n
O=C(CC1S/C(=N/N=C/c2c[nH]c3ccccc23)NC1=O)Nc1ccccc1 (stereo not given)	n	n	n	n	79
CC(O)CNCc1cccc2ccccc12 (stereo not given)	n	n	n	n	n
NC(=O)N/N=C/C=C/c1ccccc1	n	x	n	x	n
Nc1ccc(SC(F)(F)F)cc1	n	x	n	x	n
Cc1ccc2c(c1)NC(=O)C(CC(=O)NCCCN1CCCCC1)O2 (stereo not given)	n	n	n	n	n

Screening data from PubChem BioAssay.
